Series [1] relates to Mycobacterium tuberculosis. Briefly: Antitubercular activity against Mycobacterium tuberculosis H37Rv assessed as bacterial growth inhibition after 7 days by broth microdilution assay. It is filed as functional. The conditions noted are these: 168 h, dose 0.03-64 µg/ml, time 7 day. An outline of the steps:
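Compounds were tested in broth microdilution from 64 downward, incubated 37 °C for 7 days, then resazurin (PrestoBlue) added. MIC is the lowest concentration preventing the blue-to-pink change, run in triplicate, reporting the value obtained at least twice of three.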
(In general: Broth dilution looks for growth in wells or tubes with falling amounts of substance.)

Series [2] concerns Mycobacteroides abscessus. In words: Antimycobacterial activity against Mycobacterium abscessus ATCC 19977 assessed as visible growth inhibition incubated for 16 to 18 hrs. It counts as functional, organism-based. As to conditions: time 16-18 hrs.
Series [3] has as its system Mycolicibacterium fortuitum. Briefly: Antimycobacterial activity against Mycobacterium fortuitum ATCC 6841 assessed as visible growth inhibition incubated for 16 to 18 hrs. It is filed as functional, organism-based. As to conditions: time 16-18 hrs.
The next series has as its system Mycobacteroides chelonae. In words: Antimycobacterial activity against Mycobacterium chelonae ATCC 35752 assessed as visible growth inhibition incubated for 16 to 18 hrs. As to conditions: time 16-18 hrs. It counts as functional, organism-based.
Series [4] can be described thus: Selectivity index, ratio of CC50 for African green monkey Vero cells to MIC for Antitubercular activity against Mycobacterium tuberculosis H37Rv. It counts as toxicity. As to conditions: read-out: Selectivity Index. An outline of the steps: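 Selectivity index calculated as Vero CC50 (MTT, 72 h) divided by the H37Rv MIC from the resazurin broth microdilution assay.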

Series [5] is described as follows: Cytotoxicity against African green monkey vero cells assessed as reduction in cell viability measured after 72 hrs by MTT assay. It is filed as cell-based. As to conditions: chlorocebus sabaeus. An outline of the steps: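 Vero cells seeded at ~10³ cells/well and grown 24 h at 37 °C, 5% CO₂, then exposed to compound (100 to 5 mg/l) for 72 h. MTT was added […] for 4 h and formazan dissolved in DMSO. CC50 is the lowest concentration giving 50% viability reduction. Doxorubicin was the positive control, run in triplicate.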
(In general: Tetrazolium assays rely on reduction of a dye to a coloured formazan, in cell work by metabolically active cells.)

In brackets after ≈: the same amount, converted by molar mass. Activity calls are given as the source filed them. The calls are words filed in the database; no cut-off is given here.

Regarding `CCOC(=O)c1nnn(-c2cccc(NC(=O)c3ccc(/C=C/C(=O)c4ccc(Cl)cc4)cc3)c2)c1C`, the MIC – broadly, the lowest concentration that inhibits growth of the organism – in series [1] was greater than 64 µg/mL. In series [2], the result was inactive.

For `COC(=O)c1cc(-c2cccc(NC(=O)c3ccc(/C=C/C(=O)c4cccnc4)cc3)c2)on1`, the MIC in series [1] came to 64 µg/mL (≈ 141 µM). In addition, the outcome (in series [3]; in the series on Mycobacteroides chelonae; in series [2]) was inactive.

As to `COC(=O)c1cc(-c2cccc(NC(=O)c3ccc(OCc4ccc(Cl)cc4)cc3)c2)on1`, the MIC in series [1] came out at 1 µg/mL (≈ 2.16 µM). In addition, the result (in series [3]; in the series on Mycobacteroides chelonae; in series [2]) was inactive. In addition, in series [4], the selectivity ratio was greater than 80. In addition, the CC50 – broadly, the concentration giving 50% cytotoxicity – at 72 h in series [5] was greater than 80 µg/mL.

`COC(=O)c1cc(-c2cccc(NC(=O)c3ccc(/C=C/C(=O)c4ccccc4O)cc3)c2)on1`: the MIC in series [1] is 16 µg/mL (≈ 34.2 µM). The result (in series [3]; in the series with Mycobacteroides chelonae; in series [2]) was inactive.

With `COC(=O)c1cc(-c2cccc(NC(=O)c3ccc(/C=C/C(=O)c4ccccc4)cc3)c2)on1`, the MIC in series [1] came out at 1 µg/mL (≈ 2.21 µM). The result (in series [3]; in the series with Mycobacteroides chelonae; in series [2]) was inactive. Besides, the selectivity ratio in series [4] is greater than 50. In addition, in series [5], the CC50 at 72 h was greater than 50 µg/mL.

Consider `COC(=O)c1cc(-c2cccc(NC(=O)c3ccc(/C=C/C(=O)c4ccc(OC)cc4)cc3)c2)on1`, for which the MIC in series [1] was determined as 4 µg/mL (≈ 8.29 µM). The outcome (in series [3]; with Mycobacteroides chelonae; in series [2]) was inactive. In addition, in series [4], the selectivity ratio is greater than 2.5. The CC50 at 72 h in series [5] is greater than 10 µg/mL.

In the case of `COc1ccc(OC)c(/C=C/C(=O)c2ccc(Nc3ccnc4cc(Cl)ccc34)cc2)c1`, the MIC in series [1] is 3.12 µg/mL (≈ 7.01 µM).

As for `COC(=O)c1cc(-c2cccc(NC(=O)c3ccc(/C=C/C(=O)c4ccc(C)c(F)c4)cc3)c2)on1`, in series [1], the MIC was determined as 2 µg/mL (≈ 4.13 µM). For the same molecule, the outcome (in series [3]; with Mycobacteroides chelonae; in series [2]) was inactive. Besides, the selectivity ratio in series [4] is greater than 25. For the same molecule, the CC50 at 72 h in series [5] was greater than 50 µg/mL.

As to `O=C(O)c1ccc(/C=C/C(=O)c2ccc(Cl)cc2)cc1`, in series [1], the MIC was 4 µg/mL (≈ 14 µM). The selectivity ratio in series [4] is less than 10. Besides, the CC50 at 72 h in series [5] was less than 10 µg/mL.

`COC(=O)c1cc(-c2cccc(NC(=O)c3ccc(/C=C/C(=O)c4ccc(OC)c([N+](=O)[O-])c4)cc3)c2)on1`: in series [1], the MIC is 1 µg/mL (≈ 1.9 µM). Moreover, the result (in series [3]; in the series with Mycobacteroides chelonae; in series [2]) was inactive. Also, the selectivity ratio in series [4] was greater than 40. The CC50 at 72 h in series [5] was greater than 40 µg/mL.

For the molecule `O=C(/C=C/c1c[nH]c2ccccc12)c1cccs1`, in series [1], the MIC was determined as 49.9 µg/mL (≈ 197 µM).

Consider `O=C(O)c1ccc(C(=O)/C=C/c2ccc3ccccc3c2)cc1`, for which the MIC in series [1] is 0.5 µg/mL (≈ 1.65 µM).

Turning to `COC(=O)c1cc(-c2cccc(NC(=O)c3ccc(/C=C/C(=O)c4ccccc4OC)cc3)c2)on1`, in series [1], the MIC came out at 1 µg/mL (≈ 2.07 µM). In addition, the result (in series [3]; in the series on Mycobacteroides chelonae; in series [2]) was inactive. Further, the selectivity ratio in series [4] was greater than 40. For the same molecule, in series [5], the CC50 at 72 h is greater than 40 µg/mL.

`COC(=O)c1cc(-c2cccc(NC(=O)c3ccc(/C=C/C(=O)c4ccc(F)cc4)cc3)c2)on1`: the MIC in series [1] was found to be 4 µg/mL (≈ 8.5 µM). In addition, the outcome (in series [3]; in the series with Mycobacteroides chelonae; in series [2]) was inactive. Moreover, in series [4], the selectivity ratio is greater than 5. Further, the CC50 at 72 h in series [5] was greater than 20 µg/mL.

For the molecule `CC(C)Cc1ccc(C(=O)/C=C/c2ccc(C(=O)O)cc2)cc1`, the MIC in series [1] came to 32 µg/mL (≈ 104 µM). In addition, in series [4], the selectivity ratio was less than 10. In addition, the CC50 at 72 h in series [5] was less than 10 µg/mL.

As for `COC(=O)c1cc(-c2cccc(NC(=O)c3ccc(/C=C/C(=O)c4ccc(O)cc4)cc3)c2)on1`, in series [1], the MIC is greater than 64 µg/mL. The outcome (in series [3]; in the series with Mycobacteroides chelonae; in series [2]) was inactive.

For the molecule `CCOC(=O)c1cc(-c2cccc(OCc3cccc(C(F)(F)F)c3)c2)on1`, the MIC in series [1] turned out to be 0.23 µg/mL (≈ 0.588 µM).

Consider `COC(=O)c1cc(-c2cccc(NC(=O)c3ccc(/C=C/C(=O)c4ccc(OC)c(OC)c4)cc3)c2)on1`, for which, in series [1], the MIC amounted to 1 µg/mL (≈ 1.95 µM). Further, the outcome (in series [3]; in the series on Mycobacteroides chelonae; in series [2]) was inactive. Besides, the selectivity ratio in series [4] was greater than 50. Moreover, the CC50 at 72 h in series [5] was greater than 50 µg/mL.

`COC(=O)c1cc(-c2cccc(NC(=O)c3ccc(/C=C/C(=O)c4cccc(Br)c4)cc3)c2)on1`: in series [1], the MIC came to 4 µg/mL (≈ 7.53 µM). For the same molecule, the outcome (in series [3]; with Mycobacteroides chelonae; in series [2]) was inactive. In addition, the selectivity ratio in series [4] was greater than 25. Also, in series [5], the CC50 at 72 h was greater than 100 µg/mL.

Take `COC(=O)c1cc(-c2cccc(NC(=O)c3ccc(/C=C/C(=O)c4ccccc4Br)cc3)c2)on1`: in series [1], the MIC amounted to 1 µg/mL (≈ 1.88 µM). In addition, the result (in series [3]; in the series with Mycobacteroides chelonae; in series [2]) was inactive. The selectivity ratio in series [4] was greater than 40. Further, the CC50 at 72 h in series [5] was greater than 40 µg/mL.

For `O=C(/C=C/c1ccc(-n2ccnc2)cc1)c1ccc(OCc2cc(F)ccc2F)cc1`, the MIC in series [1] is 0.78 µg/mL (≈ 1.87 µM).

`COC(=O)c1cc(-c2cccc(NC(=O)c3ccc(/C=C/C(=O)c4ccc([N+](=O)[O-])cc4)cc3)c2)on1`: the MIC in series [1] amounted to 2 µg/mL (≈ 4.02 µM). Further, the result (in series [3]; in the series on Mycobacteroides chelonae; in series [2]) was inactive. Besides, in series [4], the selectivity ratio is greater than 10. For the same molecule, the 50% cytotoxic concentration (CC50) at 72 h in series [5] is greater than 20 µg/mL.

For `COC(=O)c1cc(-c2cccc(NC(=O)/C=C/c3ccc(Cl)cc3)c2)on1`, the MIC in series [1] stood at 2 µg/mL (≈ 5.22 µM). Besides, the result (in series [3]; with Mycobacteroides chelonae; in series [2]) was inactive.

`CCOC(=O)c1cc(COc2cc(C(F)(F)F)nc3cc(C(F)(F)F)cc(C(F)(F)F)c23)on1`: the MIC in series [1] turned out to be 0.39 µg/mL (≈ 0.776 µM).

Consider `COC(=O)c1cc(-c2cccc(NC(=O)c3ccc(/C=C/C(=O)c4cccs4)cc3)c2)on1`, for which, in series [1], the MIC turned out to be 32 µg/mL (≈ 69.8 µM). The result (in series [3]; in the series with Mycobacteroides chelonae; in series [2]) was inactive.

On to `CCCOc1ccc(C(=O)/C=C/c2ccc(C(=O)O)cc2)cc1`, for which the MIC in series [1] turned out to be 32 µg/mL (≈ 103 µM). Besides, the selectivity ratio in series [4] is less than 10. In addition, the CC50 at 72 h in series [5] was less than 10 µg/mL.

On to `CCOC(=O)c1cc(-c2cccc(NC(=O)c3cccc(C(F)(F)F)c3)c2)on1`, for which the MIC in series [1] turned out to be 64 µg/mL (≈ 158 µM).

`Cc1ccc(Nc2nc(-c3cc(C(=O)Nc4ccccn4)no3)c(C)s2)cc1`: the MIC90 (in general, an inhibitory concentration at the 90% level, which refers to growth in some studies and to a panel of isolates in others) in series [1] was found to be 0.06 µg/mL (≈ 0.153 µM).

Regarding `COC(=O)[C@H](NC(=O)c1cc(COc2ccc3sc(C)nc3c2)on1)c1ccccc1`, the MIC in series [1] amounted to 0.61 µg/mL (≈ 1.39 µM).

For the molecule `O=C(/C=C/c1ccc([N+](=O)[O-])o1)c1ccc(N2CCCCC2)cc1`, the MIC in series [1] worked out at 0.06 µg/mL (≈ 0.184 µM).

These data come from ChEMBL document CHEMBL4823271, “Synthesis and structure-activity relationship of new chalcone linked 5-phenyl-3-isoxazolecarboxylic acid methyl esters potentially active against drug resistant Mycobacterium tuberculosis” (Eur J Med Chem, 2021).
